For 84 variants, yeast fitness results are on record in the RNAGym collection of RNA variant scans (doi:10.1126/science.aae0568).

Variants at the floor of the assay were thinned out. Some results are limits rather than exact numbers.

B1: tRNA (parent)
chain: GUUCCGUUGGCGUAAUGGUAACGCGUCUCCCUCCUAAGGAGAAGACUGCGGGUUCGAGUCCCGUACGGAACG

The variants in the series derive from B1. Description: yeast fitness relative to wild type (ratio to wild type); higher = fitter; tRNA-Arg(CCU), competitive growth, 37 C, YPD. In outline:
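The tRNA-Arg(CCU) gene variants were made by chemical synthesis with a 3% per-site mutation rate at 69 sites and inserted at the native genomic locus of Saccharomyces cerevisiae. After pooling, the strains were competed in YPD at 37°C for 24 hours in six parallel replicates. Gene amplicons from the start population and each end population were read by 100-nucleotide paired-end sequencing, and Darwinian fitness relative to wild type was taken from genotype frequency changes. Genotypes needed ≥ 100 starting reads, and estimates < 0.5 were set to 0.5.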
On to C5G A42C A70C, for which the yeast fitness is 0.689.

Turning to C5G C11A C46G, the yeast fitness was found to be 0.639.

For the variant C5G A14U C33G A43U U54C, the yeast fitness is ≤ 0.5.

Regarding C5G A40U A42G U53A U54A, the yeast fitness is ≤ 0.5.

Turning to C5G C11A U19C A20C C33A C61G C66U A69U, the yeast fitness was ≤ 0.5.

Regarding C5G C29A G58C U64G, the yeast fitness was 0.545.

For the variant C5G A15G C61U, the yeast fitness was 0.539.

Take C5G A15G C27G U28A U32A A45G C46U G56C C61U: the yeast fitness came to 0.736.

In the case of C5G C11U A21G C60A, the yeast fitness is ≤ 0.5.

On to C5G A21U G23A C29A A37U C61U, for which the yeast fitness is ≤ 0.5.

Consider C5G A21G C27G C34G A43C C46G A70U, for which the yeast fitness turned out to be 0.569.

Regarding C5G A42U A70C, the yeast fitness was 0.681.

C5G C30U U32A C49G: the yeast fitness is ≤ 0.5.

Turning to C5G A20G G58C, the yeast fitness turned out to be 0.648.

In the case of C5G C29A C30U U35A C55G G56C, the yeast fitness is ≤ 0.5.

Take C5G A14U A20C A45G: the yeast fitness is ≤ 0.5.

For the variant C5G C31U C33U A57U, the yeast fitness is ≤ 0.5.

For C5G C29U A43C, the yeast fitness amounted to 0.537.

As for C5G C30A C31A C49U C55G, the yeast fitness came out at 0.544.

For C5G C34G C46U C49U, the yeast fitness is ≤ 0.5.

For the variant C5G A20C C27G C49U U53A, the yeast fitness was found to be 0.568.

C5G C11U U47A G68C: the yeast fitness was ≤ 0.5.

For the variant C5G A20U, the yeast fitness came to 0.621.

Regarding C5A U16G A21C C24U C30A, the yeast fitness is 0.618.

For C5A U35C G44A G48C C55G, the yeast fitness was ≤ 0.5.

For the variant C5A U35C G44A G48C C55A, the yeast fitness was ≤ 0.5.

Take C5G A14G A36U: the yeast fitness was 0.647.

Regarding C5A U13G U32A A42U G52A U54A A69C, the yeast fitness is ≤ 0.5.

Turning to C5A U28G C30G A40C A42U, the yeast fitness was ≤ 0.5.

C5G A15C A21U C24U A57G G67U: the yeast fitness is ≤ 0.5.

With C5G C34G C49U G50A, the yeast fitness is ≤ 0.5.

As for C5G C31A A37C G48A G58C G68C, the yeast fitness was ≤ 0.5.

Consider C5G C29A C31A, for which the yeast fitness worked out at 0.714.

In the case of C5G A15U G56A A70G, the yeast fitness was ≤ 0.5.

As to C5A U26C G41C A43U A57G, the yeast fitness is ≤ 0.5.

Consider C5A U35C C66U, for which the yeast fitness was 0.579.

In the case of C5G C30U U32C G44C, the yeast fitness is ≤ 0.5.

On to C5G A20U A65G, for which the yeast fitness was 0.65.

For the variant C5G A65U G67C, the yeast fitness came out at 0.569.

On to C5G A20G A40G G44A C46G, for which the yeast fitness was 0.517.

As for C5G A14C G23C C33U G38A G58C A70G, the yeast fitness is ≤ 0.5.

As to C5G A20U G68C, the yeast fitness is ≤ 0.5.

Consider C5G A14C G18A A43G A45C C46U A69C, for which the yeast fitness is ≤ 0.5.

Turning to C5G A20C C24U C55U, the yeast fitness is ≤ 0.5.

Take C5G C11G A15C A45U C49U: the yeast fitness was ≤ 0.5.

For C5G A21U A43G C62A, the yeast fitness is ≤ 0.5.

On to C5G A20C C27G G67U, for which the yeast fitness is ≤ 0.5.

Regarding C5G C33A A37C C61U C62A, the yeast fitness is ≤ 0.5.

For C5G A37G, the yeast fitness turned out to be 0.805.

Consider C5G A14C C29A C31G A65C, for which the yeast fitness was ≤ 0.5.

As for C5G A42C C60A, the yeast fitness was ≤ 0.5.

As for C5G A42C U54G, the yeast fitness was ≤ 0.5.

In the case of C5A U26C C27U, the yeast fitness is 0.687.

Consider C5G A15U A20U A40C G67A, for which the yeast fitness worked out at 0.538.

In the case of C5G A45C C60U A69U, the yeast fitness was 0.52.

Consider C5G A42U A57U U59A A69C, for which the yeast fitness was ≤ 0.5.

For the variant C5G C27U C34A G51A, the yeast fitness is ≤ 0.5.

For the variant C5G C22A C33G U35A C55U, the yeast fitness was ≤ 0.5.

With C5G C24G C27G C60U, the yeast fitness was determined as 0.627.

As to C5G C11G A40G, the yeast fitness was 0.556.

Consider C5A U16A C22G A37U, for which the yeast fitness is 0.717.

With C5A U13G A14G U32A A42U G52A U54A C60G, the yeast fitness is ≤ 0.5.

For the variant C5G C24U C66A, the yeast fitness is ≤ 0.5.

As to C5G A14C G18A A43G A45C C46U A57G, the yeast fitness was ≤ 0.5.

C5G A21G C31G A36C A57G C62U: the yeast fitness was found to be 0.586.

Turning to C5G A20U C62G, the yeast fitness was ≤ 0.5.

In the case of C5G A65G A69U, the yeast fitness worked out at 0.71.

As to C5G C27G U32C C33U G56A A69U, the yeast fitness is ≤ 0.5.

Turning to C5G C11G C27G G48A, the yeast fitness came out at 0.524.

Regarding C5G C29U G44C, the yeast fitness was ≤ 0.5.

Take C5G C31U U32C: the yeast fitness stood at 0.659.

For the variant C5G C31U A37G, the yeast fitness worked out at 0.592.

Turning to C5A U47C A70G, the yeast fitness turned out to be 0.705.

For the variant C5A U32G, the yeast fitness amounted to 0.584.

For the variant C5A U59A C66A, the yeast fitness is ≤ 0.5.

On to C5A U35C A36U, for which the yeast fitness was found to be 0.57.

Take C5G C31A A45U: the yeast fitness was 0.584.

Turning to C5G A21G C49A U54C A65G, the yeast fitness is ≤ 0.5.

C5G A69C A70U: the yeast fitness came to 0.765.

As for C5G A21G C33A G68C A69U, the yeast fitness is ≤ 0.5.

For the variant C5G A65C G68A, the yeast fitness came out at 0.671.

On to C5G A20C C24U, for which the yeast fitness is ≤ 0.5.

As for C5G A21U G23A C29A A37U A57G C61U, the yeast fitness was found to be 0.541.

As to C5G C11U G25C, the yeast fitness was 0.571.
